Laboratory results reported in ChEMBL document CHEMBL3091328, “Synthesis, DNA-binding abilities and anticancer activities of triazole-pyrrolo[2,1-c][1,4]benzodiazepines hybrid scaffolds” (Bioorg Med Chem Lett, 2013).
Active and inactive are the calls of the source. The rule behind the calls is not given here.

Experiments:
A-375 [1] = test: Cytotoxicity against human A375 cells assessed as cell survival at 5 uM after 24 hrs by MTT assay relative to control; format: functional; conditions: A-375, 24 h, read-out: Survival
How it was run: (§1)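 Cells exposed to agent at 5 µM for 24 h, then growth and viability measured by MTT assay. Survival given as percent of untreated control.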

A549 = test: Cytotoxicity against human A549 cells assessed as cell survival at 5 uM after 24 hrs by MTT assay relative to control; format: functional; conditions: A549, 24 h, read-out: Survival; how it was run: as §1
Ca9-22 = test: Cytotoxicity against human Ca9-22 cells assessed as cell survival at 5 uM after 24 hrs by MTT assay relative to control; format: functional; conditions: Ca9-22, 24 h, read-out: Survival; how it was run: as §1
A2058 = test: Cytotoxicity against human A2058 cells assessed as cell survival at 5 uM after 24 hrs by MTT assay relative to control; format: functional; conditions: A2058, 24 h, read-out: Survival; how it was run: as §1
[2] = Cytotoxicity against human skin fibroblasts assessed as cell survival at 5 uM after 24 hrs by MTT assay relative to control; set-up: species or system Skin fibroblast; conditions: read-out: Survival; how it was run: as §1
[3] = Cytotoxicity against human RPMI7951 cells assessed as cell survival at 5 uM after 24 hrs by MTT assay relative to control; format: functional; conditions: RPMI-7951, 24 h, read-out: Survival; how it was run: as §1
B16 = test: Cytotoxicity against mouse B16 cells assessed as cell survival at 5 uM after 24 hrs by MTT assay relative to control; format: functional; conditions: B16, 24 h, read-out: Survival; how it was run: as §1
HEK-293T = test: Cytotoxicity against human 293T cells assessed as cell survival at 5 uM after 24 hrs by MTT assay relative to control; format: functional; conditions: read-out: Survival; how it was run: as §1
A-375 [4] = test: Cell cycle arrest in human A375 cells assessed as accumulation at G2/M phase after 24 hrs by propidium iodide staining-based flow cytometry (reference value: 15.2 +/- 0.6%); format: functional
A-375 [5] = test: Cell cycle arrest in human A375 cells assessed as accumulation at G1 phase after 24 hrs by propidium iodide staining-based flow cytometry (reference value: 65.3 +/- 0.1%); format: functional
A-375 [6] = test: Cytotoxicity against human A375 cells assessed as cell survival at 1 to 5 uM after 12 hrs by MTT assay relative to control; format: functional, cell-based
How it was run: (§2)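 A375 cells seeded at 10,000 per well, attached overnight, then exposed in triplicate to 0, 1, 3 or 5 μM for 0, 12 or 24 h; viability by MTT absorbance versus untreated control; IC50 taken as mean of dose-response curves from three experiments.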

A-375 [7] = test: Cell cycle arrest in human A375 cells assessed as accumulation at sub-G1 phase after 24 hrs by propidium iodide staining-based flow cytometry (reference value: 7.7 +/- 0.1%); format: functional
A-375 [8] = test: Cell cycle arrest in human A375 cells assessed as accumulation at S phase after 24 hrs by propidium iodide staining-based flow cytometry (reference value: 11.8 +/- 0.1%); format: functional
A-375 [9] = test: Upregulation of p21 mRNA expression in human A375 cells at 5 uM after 24 hrs by RT-PCR analysis; format: functional, cell-based
How it was run: (§3)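 A375 cells treated 24 h at 5 μM; p53, p21, p27 and cyclin D1 transcripts quantified by qPCR, normalised to β-actin in each sample, compared with control.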

A-375 [10] = test: Induction of apoptosis in human A375 cells assessed as increase in Bax protein level at 5 uM after 24 hrs by Western blotting analysis; format: functional, cell-based
How it was run: (§4)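 Lysates from A375 cells exposed 24 h to 5 μM, or to a range of concentrations, immunoblotted with specific antibodies against Bcl-2, Bcl-xL, Bax, Bad, caspase-3 and PARP; actin probed as loading control; three separate experiments.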

A-375 [11] = test: Downregulation of cyclin D1 mRNA expression in human A375 cells at 5 uM after 24 hrs by RT-PCR analysis; format: functional, cell-based; how it was run: as §3
A-375 [12] = test: Induction of apoptosis in human A375 cells assessed as decrease in Bcl-2 protein level at 5 uM after 24 hrs by Western blotting analysis; format: functional, cell-based; how it was run: as §4
A-375 [13] = test: Induction of apoptosis in human A375 cells assessed as decrease in Bcl-XL protein level at 5 uM after 24 hrs by Western blotting analysis; format: functional, cell-based; how it was run: as §4
A-375 [14] = test: Cytotoxicity against human A375 cells assessed as cell survival at 1 to 5 uM by MTT assay relative to control; format: functional, cell-based; conditions: TDE = time-dependent effect; how it was run: as §2
A-375 [15] = test: Cytotoxicity against human A375 cells assessed as cell survival after 12 to 24 hrs by MTT assay relative to control; format: functional, cell-based; how it was run: as §2
A-375 [16] = test: Upregulation of p53 mRNA expression in human A375 cells at 5 uM after 24 hrs by RT-PCR analysis; format: functional, cell-based; how it was run: as §3
A-375 [17] = test: Upregulation of p27 mRNA expression in human A375 cells at 5 uM after 24 hrs by RT-PCR analysis; format: functional, cell-based; how it was run: as §3
A-375 [18] = test: Induction of apoptosis in human A375 cells assessed as increase in Bad protein level at 5 uM after 24 hrs by Western blotting analysis; format: functional, cell-based; how it was run: as §4
A-375 [19] = test: Induction of apoptosis in human A375 cells at 5 uM after 24 hrs by AnnexinV-FITC/propidium iodide staining-based fluorimetric analysis (reference value: 2.6%); format: functional
A-375 [20] = test: Induction of apoptosis in human A375 cells assessed as decrease in Bcl-2 protein level after 24 hrs by Western blotting analysis; format: functional, cell-based; how it was run: as §4
A-375 [21] = test: Induction of apoptosis in human A375 cells assessed as increase in Bad protein level after 24 hrs by Western blotting analysis; format: functional, cell-based; how it was run: as §4
A-375 [22] = test: Induction of apoptosis in human A375 cells assessed as increase in Bax protein level after 24 hrs by Western blotting analysis; format: functional, cell-based; how it was run: as §4
A-375 [23] = test: Induction of apoptosis in human A375 cells assessed as decrease in Bcl-XL protein level after 24 hrs by Western blotting analysis; format: functional, cell-based; how it was run: as §4
A-375 [24] = test: Induction of apoptosis in human A375 cells assessed as cleavage of caspase-3 after 24 hrs by Western blotting analysis; format: functional, cell-based; how it was run: as §4
Escherichia coli = test: Binding affinity to Escherichia coli pBR322 DNA assessed as DNA unwinding at 10 to 1000 uM after 12 hrs by agarose gel electrophoresis
How it was run: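 Negatively supercoiled pBR322 plasmid (0.4 μg) incubated 12 h in TE buffer with increasing compound concentrations (0–1000 μM); samples run 2.5 h on 1% agarose gel; unwinding read as reduced mobility.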

A-375 [25] = test: Induction of apoptosis in human A375 cells assessed as cleavage of PARP after 24 hrs by Western blotting analysis; format: functional, cell-based; how it was run: as §4

Row | SMILES | viability at 5 µM (A-375 [1]) [%] | viability at 5 µM (A549) [%] | viability at 5 µM (Ca9-22) [%] | viability at 5 µM (A2058) [%] | viability at 24 h, 5 µM [2] [%] | viability at 5 µM [3] [%] | viability at 5 µM (B16) [%] | viability at 5 µM (HEK-293T) [%] | Activity (A-375 [4]) [%] | Activity (A-375 [5]) [%] | Activity (A-375 [6]) | Activity (A-375 [7]) [%] | Activity (A-375 [8]) [%] | Activity (A-375 [9]) | Activity (A-375 [10]) | Activity (A-375 [11]) | Activity (A-375 [12]) | Activity (A-375 [13]) | Activity (A-375 [14]) | Activity (A-375 [15]) | also measured
1 | COc1cc2c(cc1O)N=C[C@@H]1CCCN1C2=O | 52.2 | 85.4 | 94.4 | 54.8 | 89.7 | 61.6 | 66.8 | 55.2 |  |  |  |  |  |  |  |  |  |  |  |  | 
2 | COc1ccc(-c2cn(C/C=C/COc3cc4c(cc3OC)C(=O)N3CCC[C@H]3C=N4)nn2)cc1 | 69.2 | 81 | 84.1 | 49.2 | 104 | 80.1 | 75.2 | 40 | 5.1 | 73.6 | inactive | 13.9 | 7.4 |  |  |  |  |  |  |  | 
3 | COc1cccc(-c2cn(C/C=C\COc3cc4c(cc3OC)C(=O)N3CCC[C@H]3C=N4)nn2)c1 | 48.4 | 100 | 50 | 40.7 | 90.4 | 65.3 | 74.2 | 42.8 | 3.3 | 82.3 | inactive | 7.7 | 6.7 | Active | Active | Active | Active | Active | tde | Dose-dependent effect | Activity (A-375 [16]): Active; Activity (A-375 [17]): Active; Activity (A-375 [18]): Active; Activity (A-375 [19]): 16.4%
4 | COc1cc2c(cc1OC/C=C\Cn1cc(-c3ccccc3OC)nn1)N=C[C@@H]1CCCN1C2=O | 58.4 | 102 | 105 | 63.1 | 84.7 | 75.1 | 66.3 | 51.1 | 1.3 | 81.9 | inactive | 11.7 | 5.1 | Active | Active | Active | Active | Active | tde | Dose-dependent effect | Activity (A-375 [16]): Active; Activity (A-375 [17]): Active; Activity (A-375 [18]): Active; Activity (A-375 [19]): 11.1%
5 | COc1cccc(-c2cn(C/C=C/COc3cc4c(cc3OC)C(=O)N3CCC[C@H]3C=N4)nn2)c1 | 58.3 | 86 | 97.5 | 62.8 | 107 | 87.2 | 107 | 40 | 3.5 | 71.4 | inactive | 17.6 | 7.5 |  |  |  |  |  |  |  | 
6 | COc1cc2c(cc1OC/C=C/Cn1cc(-c3ccccc3OC)nn1)N=C[C@@H]1CCCN1C2=O | 58.4 | 91 | 95.6 | 57.9 | 100 | 83 | 98.9 | 55 | 5.1 | 69.5 | inactive | 17.3 | 8.1 |  |  |  |  |  |  |  | 
7 | COc1cc2c(cc1OC/C=C/Cn1cc(-c3ccccc3)nn1)N=C[C@@H]1CCCN1C2=O | 69.6 | 70 | 61.2 | 53.3 | 93 | 79.1 | 33.9 | 78 | 5.5 | 77.8 | inactive | 7 | 9.7 |  |  |  |  |  |  |  | 
8 | COc1ccc(-c2cn(C/C=C\COc3cc4c(cc3OC)C(=O)N3CCC[C@H]3C=N4)nn2)cc1 | 38.7 | 98.2 | 55.5 | 42 | 90.3 | 66.4 | 62.8 | 46.7 | 3.4 | 82.3 | inactive | 7.1 | 7.2 | Active | Active | Active | Active | Active | tde | Dose-dependent effect | Activity (A-375 [16]): Active; Activity (A-375 [17]): Active; Activity (A-375 [18]): Active; Activity (A-375 [19]): 12.1%
9 | COc1cc2c(cc1OC/C=C\Cn1cc(-c3ccccc3)nn1)N=C[C@@H]1CCCN1C2=O | 22.4 | 65.6 | 25.6 | 45.7 | 87.7 | 55.9 | 33.9 | 74.1 | 2.2 | 83 | inactive | 8.9 | 5.9 | Active | Active | Active | Active | Active | tde | Dose-dependent effect | Activity (A-375 [20]): Dose-dependent effect; Activity (A-375 [21]): Dose-dependent effect; Activity (A-375 [22]): Dose-dependent effect; Activity (A-375 [23]): Dose-dependent effect; Activity (A-375 [24]): Dose-dependent effect; Activity (Escherichia coli): Active; Activity (A-375 [16]): Active; Activity (A-375 [25]): Dose-dependent effect; Activity (A-375 [17]): Active; Activity (A-375 [18]): Active; Activity (A-375 [19]): 23.1%
